Data: ChEMBL document CHEMBL4477174, “Valencene from the Rhizomes of Cyperus rotundus Inhibits Skin Photoaging-Related Ion Channels and UV-Induced Melanogenesis in B16F10 Melanoma Cells” (J Nat Prod, 2016)
Values belong to the compound of their own block, whether it stands above or below them.

Key:
[1] = target: Calcium release-activated calcium channel protein 1 (Homo sapiens) (UniProt Q96D31); assay: Antagonist activity at human ORAI1 expressed in HEK293T cells assessed as […]-induced inwardly rectifying current at 90 uM and -120 mV by whole cell patch-clamp method relative to control; format: cell-based; parameters: scale not given: the % may be the effect or the level left
Calcium release-activated calcium channel protein 1 (Homo sapiens), sequence (Q96D31 whole entry, looked up): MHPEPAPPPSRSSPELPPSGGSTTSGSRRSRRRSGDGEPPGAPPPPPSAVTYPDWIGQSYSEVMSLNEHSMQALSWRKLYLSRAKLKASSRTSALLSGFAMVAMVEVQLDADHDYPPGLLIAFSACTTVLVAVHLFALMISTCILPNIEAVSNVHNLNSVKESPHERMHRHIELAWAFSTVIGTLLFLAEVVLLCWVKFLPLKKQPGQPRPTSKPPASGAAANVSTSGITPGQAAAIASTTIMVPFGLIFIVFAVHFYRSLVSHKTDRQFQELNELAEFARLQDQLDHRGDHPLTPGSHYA

[2] = target: Transient receptor potential cation channel subfamily V member 1 (Homo sapiens) (UniProt Q8NER1); assay: Antagonist activity at human TRPV1 expressed in HEK293T cells assessed as capsaicin-induced inward transient currents at 90 uM and -60 mV by whole cell patch-clamp method relative to control; format: cell-based; parameters: scale not given: the % may be the effect or the level left
Transient receptor potential cation channel subfamily V member 1 (Homo sapiens), sequence (Q8NER1 whole entry): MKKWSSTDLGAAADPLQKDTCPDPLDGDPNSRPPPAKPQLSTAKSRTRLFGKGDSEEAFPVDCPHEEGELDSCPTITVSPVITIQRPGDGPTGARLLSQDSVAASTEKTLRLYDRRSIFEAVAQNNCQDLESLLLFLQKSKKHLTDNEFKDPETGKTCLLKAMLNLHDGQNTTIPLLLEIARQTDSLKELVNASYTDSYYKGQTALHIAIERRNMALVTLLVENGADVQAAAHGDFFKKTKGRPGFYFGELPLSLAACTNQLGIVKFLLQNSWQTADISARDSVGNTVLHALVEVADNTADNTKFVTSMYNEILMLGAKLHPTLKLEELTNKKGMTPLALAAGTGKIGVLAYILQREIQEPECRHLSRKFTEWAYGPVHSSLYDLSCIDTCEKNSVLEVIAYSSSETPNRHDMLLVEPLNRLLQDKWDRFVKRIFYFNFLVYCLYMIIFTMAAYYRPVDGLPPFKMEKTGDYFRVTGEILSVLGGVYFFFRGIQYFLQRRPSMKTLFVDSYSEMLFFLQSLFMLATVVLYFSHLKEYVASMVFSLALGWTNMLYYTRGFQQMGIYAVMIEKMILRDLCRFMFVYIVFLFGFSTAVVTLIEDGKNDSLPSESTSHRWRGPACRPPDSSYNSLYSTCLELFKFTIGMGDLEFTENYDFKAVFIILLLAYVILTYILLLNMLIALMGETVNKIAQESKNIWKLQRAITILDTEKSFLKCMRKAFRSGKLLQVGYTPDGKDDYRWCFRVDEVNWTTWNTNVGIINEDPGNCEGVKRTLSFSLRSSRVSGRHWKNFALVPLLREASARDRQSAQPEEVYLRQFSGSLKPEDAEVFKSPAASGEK
How it was run: (§1)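 Whole-cell patch clamp, with TRPV1 current evoked by 1 μM capsaicin. Current was compared before and after 90 μM test agent using mean I−V curves, read at −60 mV. Remaining current was normalized to the steady-state peak current before treatment (100%), reported as mean ± SEM, n = 3–6.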

B16-F10 [3] = assay: Cytotoxicity in mouse B16F10 cells at <3 ug/ml measured after 48 hrs by MTT assay; format: cell-based; settings: b16-f10, 48 h
Homo sapiens [4] = species: Homo sapiens; assay: Inhibition of SOCE signalling in human Jurkat-T cells assessed as reduction in alpha-CD3 induced cytoplasmic calcium concentration at 50 uM measured at every 2 sec interval by Fura-2 dye based fluorimetric analysis; format: cell-based; parameters: scale not given: the % may be the effect or the level left
B16-F10 [5] = assay: Inhibition of UV-induced melanogenesis in mouse B16F10 cells assessed as reduction in melanin level pretreated with compound prior to UVB exposure measured after 48 hrs by spectrophotometric method; format: functional, cell-based
How it was run: (§2)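 B16F10 murine melanoma cells were pretreated with test agent (7.5 or 15 μg/mL; reference ORAI1 inhibitor 3 μg/mL) before UVB exposure. Melanin content was measured 48 h later.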

B16-F10 [6] = assay: Inhibition of UV-induced melanogenesis in mouse B16F10 cells assessed as reduction in melanin level pretreated at 7.5 ug/ml prior to UVB exposure measured after 48 hrs by spectrophotometric method; format: functional; parameters: scale not given: the % may be the effect or the level left; how it was run: as §2
[7] = target: Transient receptor potential cation channel subfamily V member 1 (Homo sapiens) (UniProt Q8NER1); assay: Antagonist activity at human TRPV1 expressed in HEK293T cells assessed as inhibition of capsaicin-induced inward transient currents at 90 uM and -60 mV by whole cell patch-clamp method relative to control; format: cell-based; how it was run: as §1
[8] = target: Calcium release-activated calcium channel protein 1 (Homo sapiens) (UniProt Q96D31); assay: Antagonist activity at human ORAI1 expressed in HEK293T cells assessed as inhibition of […]-induced inwardly rectifying current at -120 mV by whole cell patch-clamp method; format: cell-based
[9] = target: Calcium release-activated calcium channel protein 1 (Homo sapiens) (UniProt Q96D31); assay: Antagonist activity at human ORAI1 expressed in HEK293T cells assessed as inhibition of […]-induced inwardly rectifying current at 10 uM and -120 mV by whole cell patch-clamp method; format: cell-based
B16-F10 [10] = assay: Inhibition of UV-induced melanogenesis in mouse B16F10 cells assessed as reduction in melanin level pretreated at 15 ug/ml prior to UVB exposure measured after 48 hrs by spectrophotometric method; format: functional; parameters: scale not given: the % may be the effect or the level left; how it was run: as §2
Homo sapiens [11] = species: Homo sapiens; assay: Inhibition of SOCE signalling in human Jurkat-T cells assessed as reduction in alpha-CD3 induced cytoplasmic calcium concentration measured at every 2 sec interval by Fura-2 dye based fluorimetric analysis; format: cell-based
Homo sapiens [12] = species: Homo sapiens; assay: Inhibition of SOCE signalling in human Jurkat-T cells assessed as reduction in alpha-CD3 induced cytoplasmic calcium concentration at 10 uM measured at every 2 sec interval by Fura-2 dye based fluorimetric analysis; format: cell-based; parameters: scale not given: the % may be the effect or the level left
Homo sapiens [13] = species: Homo sapiens; assay: Inhibition of SOCE signalling in human Jurkat-T cells assessed as reduction in alpha-CD3 induced cytoplasmic calcium concentration at 30 uM measured at every 2 sec interval by Fura-2 dye based fluorimetric analysis; format: cell-based; parameters: scale not given: the % may be the effect or the level left
[14] = target: Calcium release-activated calcium channel protein 1 (Homo sapiens) (UniProt Q96D31); assay: Antagonist activity at human ORAI1 expressed in HEK293T cells assessed as inhibition of […]-induced inwardly rectifying current at 90 uM and -120 mV by whole cell patch-clamp method relative to control; format: cell-based
[15] = target: Calcium release-activated calcium channel protein 1 (Homo sapiens) (UniProt Q96D31); assay: Antagonist activity at human ORAI1 expressed in HEK293T cells assessed as inhibition of […] induced inwardly rectifying current at 30 uM and -120 mV by whole cell patch-clamp method; format: cell-based
B16-F10 [16] = assay: Cytotoxicity in mouse B16F10 cells at <15 ug/ml measured after 48 hrs by MTT assay; format: cell-based; settings: b16-f10, 48 h

Activity [1]: 44% | Activity [2]: 45%
SMILES: C=C1CC[C@H]2O[C@]2(C)CC[C@@H]2[C@@H]1CC2(C)C

Activity [1]: 5% | inhibition [7]: 69% | inhibition [8]: Dose-dependent effect | inhibition [9]: 13% | Activity [2]: 31% | inhibition [14]: 94 to 95% | inhibition [15]: 45%
SMILES: C=C(C)[C@@H]1CCC2=CCC[C@@H](C)[C@]2(C)C1
Activity (Homo sapiens [4]): 85% | Activity (B16-F10 [5]): Dose-dependent effect | Activity (B16-F10 [6]): 94.82% | Activity (B16-F10 [10]): 82.66% | Activity (Homo sapiens [11]): Dose-dependent effect | Activity (Homo sapiens [12]): 53% | Activity (Homo sapiens [13]): 75% | Activity (B16-F10 [16]): Non-Toxic

Activity [1]: 79% | Activity [2]: 115%
SMILES: C=C1C2CCC(C2)C1(C)C (centres undefined)

Second part, the compound before the results:

SMILES: C=C(C)[C@@H]1CC[C@@]2(C)CCC(=O)C(C)=C2C1
Activity [1]: 50% | Activity [2]: 94%

SMILES: C=C(C)[C@@H]1CCC2=CC(=O)C[C@@H](C)[C@]2(C)C1
Activity [1]: 53% | Activity [2]: 176%

SMILES: Cc1nnsc1C(=O)Nc1ccc(-n2nc(C(F)(F)F)cc2C(F)(F)F)cc1
Activity (B16-F10 [3]): Non-Toxic
